# According to ChEMBL document CHEMBL1147968, “Novel lbeta-methylcarbapenems having cyclic sulfonamide moieties: synthesis and evaluation of in vitro antibacterial activity” (2007):
# What was measured:
# Assay type in all cases: functional
# [1] = tested on: Enterococcus faecalis; test: Antibacterial activity against Enterococcus faecalis 2347 after 18 to 24 hrs by agar dilution method
# Procedure, shortened: (§1)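 MICs were determined by agar dilution on test agar. An overnight tryptosoy broth culture was diluted in the same broth to about 10⁶ cells/mL and spotted with an inoculating device onto agar containing serial twofold dilutions of compound. Plates were incubated at 37 °C for 18–20 h, and the MIC was the lowest concentration with no visible growth.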
# [2] = tested on: Pseudomonas aeruginosa; test: Antibacterial activity against Pseudomonas aeruginosa 5455 after 18 to 24 hrs by agar dilution method; procedure, shortened: as §1
# [3] = tested on: Haemophilus influenzae; test: Antibacterial activity against Haemophilus influenzae 1210 after 18 to 24 hrs by agar dilution method; procedure, shortened: as §1
# [4] = tested on: Enterobacter cloacae; test: Antibacterial activity against Enterobacter cloacae 34 after 18 to 24 hrs by agar dilution method; procedure, shortened: as §1
# [5] = tested on: Klebsiella pneumoniae; test: Antibacterial activity against Klebsiella pneumoniae 523 after 18 to 24 hrs by agar dilution method; procedure, shortened: as §1
# [6] = tested on: Acinetobacter baumannii; test: Antibacterial activity against Acinetobacter baumannii 2289 after 18 to 24 hrs by agar dilution method; procedure, shortened: as §1
# [7] = tested on: Staphylococcus; test: Antibacterial activity against coagulase negative Staphylococcus after 18 to 24 hrs by agar dilution method
# Procedure, shortened: (§2)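 Agar dilution on test agar holding serial twofold dilutions of compound. Overnight tryptosoy broth cultures were diluted in the same broth to about 10⁶ cells/mL and spotted with an inoculating device. Plates were incubated at 37 °C for 18–20 h.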
# [8] = tested on: Escherichia coli; test: Antibacterial activity against Escherichia coli 04 after 18 to 24 hrs by agar dilution method; procedure, shortened: as §1
# [9] = tested on: Staphylococcus aureus; test: Antibacterial activity against Staphylococcus aureus 1218 after 18 to 24 hrs by agar dilution method; procedure, shortened: as §1
# [10] = tested on: Streptococcus agalactiae; test: Antibacterial activity against Streptococcus agalactiae 32 after 18 to 24 hrs by agar dilution method; procedure, shortened: as §1
# [11] = tested on: Serratia marcescens; test: Antibacterial activity against Serratia marcescens 3349 after 18 to 24 hrs by agar dilution method; procedure, shortened: as §1
# [12] = tested on: Citrobacter freundii; test: Antibacterial activity against Citrobacter freundii 323 after 18 to 24 hrs by agar dilution method; procedure, shortened: as §1
# [13] = tested on: Streptococcus pyogenes; test: Antibacterial activity against Streptococcus pyogenes 9889 after 18 to 24 hrs by agar dilution method; procedure, shortened: as §2
# [14] = tested on: Streptococcus pneumoniae; test: Antibacterial activity against Streptococcus pneumoniae 0025 after 18 to 24 hrs by agar dilution method; procedure, shortened: as §1
smiles,measurement,setting,value
C[C@@H](O)C1C(=O)N2C(C(=O)O)=C(S[C@@H]3CN[C@H](CN4CCN(Cc5ccccc5)S4(=O)=O)C3)[C@H](C)C12 (some centres undefined),MIC,[1],3.12 µg/mL
same,MIC,[2],100 µg/mL
same,MIC,[3],12.5 µg/mL
same,MIC,[4],0.781 µg/mL
same,MIC,[5],0.781 µg/mL
same,MIC,[6],50 µg/mL
same,MIC,[7],0.098 µg/mL
same,MIC,[8],0.195 µg/mL
same,MIC,[9],3.12 µg/mL
same,MIC,[10],0.02 µg/mL
same,MIC,[11],6.25 µg/mL
same,MIC,[12],0.781 µg/mL
same,MIC,[13],0.02 µg/mL
same,MIC,[14],0.025 µg/mL
